Reference: ChEMBL document CHEMBL1153088, “Discovery of benzo[g]indol-3-carboxylates as potent inhibitors of microsomal prostaglandin E(2) synthase-1” (Bioorg Med Chem, 2009)
Active and inactive are the calls of the source. No cut-off for these calls is given here.

How the values were obtained:
[1] = biological target: T1, Prostaglandin G/H synthase 1 (Ovis aries) (UniProt P05979); assay: Inhibition of ovine COX1 assessed as residual enzyme activity at 10 uM relative to untreated control
T1 sequence (whole entry): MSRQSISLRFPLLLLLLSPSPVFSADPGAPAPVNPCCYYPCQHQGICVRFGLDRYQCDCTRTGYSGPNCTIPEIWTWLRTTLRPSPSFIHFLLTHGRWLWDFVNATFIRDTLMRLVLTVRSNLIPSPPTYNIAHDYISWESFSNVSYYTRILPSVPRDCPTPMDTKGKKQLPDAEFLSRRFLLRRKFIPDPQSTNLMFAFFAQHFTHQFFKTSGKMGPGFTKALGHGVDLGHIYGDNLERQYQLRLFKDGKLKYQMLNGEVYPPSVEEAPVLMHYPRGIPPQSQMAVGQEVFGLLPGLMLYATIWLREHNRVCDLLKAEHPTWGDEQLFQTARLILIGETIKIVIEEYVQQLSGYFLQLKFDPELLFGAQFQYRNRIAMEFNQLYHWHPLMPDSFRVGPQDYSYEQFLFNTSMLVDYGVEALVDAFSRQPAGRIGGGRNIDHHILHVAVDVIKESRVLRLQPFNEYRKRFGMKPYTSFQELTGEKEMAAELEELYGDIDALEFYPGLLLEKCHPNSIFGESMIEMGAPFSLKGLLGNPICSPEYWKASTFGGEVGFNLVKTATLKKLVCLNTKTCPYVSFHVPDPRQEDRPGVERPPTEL
Procedure, shortened: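 Purified ovine COX-1 (50 units) in 1 ml of 100 mM Tris pH 8 containing 5 mM glutathione, 5 µM hemoglobin and 100 µM EDTA was preincubated with compound for 5 min at 4 °C and prewarmed 60 s at 37 °C. The reaction was started with 5 µM AA and run 5 min at 37 °C, and 12-HHT was analysed by HPLC.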

[2] = biological target: T2, Prostaglandin E synthase (Homo sapiens) (UniProt O14684); assay: Inhibition of mPGES1 in IL1-beta induced human A549 cell microsomal membrane at 10 uM assessed as enzyme residual activity by PGE2 formation assay relative to untreated control; assay type: microsomes; settings: Microsome
T2 sequence (whole entry): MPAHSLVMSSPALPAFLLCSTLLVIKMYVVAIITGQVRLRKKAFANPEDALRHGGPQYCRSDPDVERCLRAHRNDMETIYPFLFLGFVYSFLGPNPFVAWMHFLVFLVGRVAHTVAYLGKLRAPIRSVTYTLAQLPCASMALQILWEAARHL
Procedure, shortened: (§1)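 Microsomes from A549 cells treated with IL-1β (1 ng/ml, 72 h) were used at 50 µg/ml in 0.1 M potassium phosphate pH 7.4 with 2.5 mM glutathione. Compound (DMSO 1% final) was preincubated 15 min at 4 °C, then PGH2 was added (20 µM final) for 1 min at 4 °C.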

[3] = biological target: T3, Prostaglandin E synthase (Homo sapiens, UniProt O14684); assay: Inhibition of mPGES1 in IL1-beta induced human A549 cell microsomal membrane assessed as blockade of conversion of PGH2 to PGE2; assay type: microsomes, Microsome; procedure, shortened: as §1
T3 sequence (O14684 whole entry): T2 sequence (whole entry)

[4] = biological target: T2, Prostaglandin E synthase (Homo sapiens); assay: Inhibition of mPGES1 in IL1-beta induced human A549 cells assessed as PGE2 production at 5 uM preincubated for 10 mins; assay type: cell-based
Procedure, shortened: (§2)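 Intact IL-1β-induced A549 cells (4×10^6/ml PBS, 1 mM CaCl2) were preincubated with compound (DMSO ≤0.3%) for 10 min at 37 °C. They were then stimulated with 2.5 µM A23187 plus 1 µM AA and [3H]AA (18.4 kBq) for 15 min, and the reaction was stopped on ice. [3H]PGE2 was separated by RP-18 SPE/HPLC and counted by liquid scintillation.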

[5] = biological target: T3, Prostaglandin E synthase; assay: Inhibition of mPGES1 in IL1-beta induced human A549 cells assessed as PGE2 production preincubated for 10 mins; assay type: cell-based; procedure, shortened: as §2
[6] = biological target: Prostaglandin G/H synthase 1 (Homo sapiens) (UniProt P23219); assay: Inhibition of COX1 in platelets assessed as inhibition of 12-HHT formation at 10 uM by RP-HPLC
Sequence of Prostaglandin G/H synthase 1 (Homo sapiens) (P23219 whole entry): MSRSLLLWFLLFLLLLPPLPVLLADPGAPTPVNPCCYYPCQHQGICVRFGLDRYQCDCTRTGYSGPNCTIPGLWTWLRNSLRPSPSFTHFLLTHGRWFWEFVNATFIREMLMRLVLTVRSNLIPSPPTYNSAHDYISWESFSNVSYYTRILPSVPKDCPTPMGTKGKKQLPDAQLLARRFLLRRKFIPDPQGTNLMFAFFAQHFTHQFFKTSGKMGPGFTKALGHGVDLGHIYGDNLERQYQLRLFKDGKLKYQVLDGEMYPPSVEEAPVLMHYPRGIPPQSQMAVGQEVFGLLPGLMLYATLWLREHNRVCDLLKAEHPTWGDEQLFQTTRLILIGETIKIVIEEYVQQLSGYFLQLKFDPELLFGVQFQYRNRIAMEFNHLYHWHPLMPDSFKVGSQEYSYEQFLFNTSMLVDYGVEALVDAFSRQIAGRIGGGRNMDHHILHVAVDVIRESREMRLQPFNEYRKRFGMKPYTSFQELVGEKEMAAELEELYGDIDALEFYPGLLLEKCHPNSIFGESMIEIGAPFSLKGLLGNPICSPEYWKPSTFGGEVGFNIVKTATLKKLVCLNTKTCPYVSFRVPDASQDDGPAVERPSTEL
Procedure, shortened: (§3)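 Freshly isolated human platelets (10^8/ml PBS with 1 mM CaCl2) were preincubated with compound (DMSO ≤0.3%), then stimulated with 5 µM AA for 5 min at 37 °C. 12-HHT was extracted and quantified by RP-HPLC. Mean ± SE, n=3–5.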

[7] = biological target: T4, Prostaglandin G/H synthase 2 (Homo sapiens) (UniProt P35354); assay: Inhibition of COX2 in IL1-beta induced human A549 cells assessed as 6-keto-PGF1-alpha formation up to 30 uM preincubated for 15 mins by ELISA; assay type: cell-based
T4 sequence (whole entry): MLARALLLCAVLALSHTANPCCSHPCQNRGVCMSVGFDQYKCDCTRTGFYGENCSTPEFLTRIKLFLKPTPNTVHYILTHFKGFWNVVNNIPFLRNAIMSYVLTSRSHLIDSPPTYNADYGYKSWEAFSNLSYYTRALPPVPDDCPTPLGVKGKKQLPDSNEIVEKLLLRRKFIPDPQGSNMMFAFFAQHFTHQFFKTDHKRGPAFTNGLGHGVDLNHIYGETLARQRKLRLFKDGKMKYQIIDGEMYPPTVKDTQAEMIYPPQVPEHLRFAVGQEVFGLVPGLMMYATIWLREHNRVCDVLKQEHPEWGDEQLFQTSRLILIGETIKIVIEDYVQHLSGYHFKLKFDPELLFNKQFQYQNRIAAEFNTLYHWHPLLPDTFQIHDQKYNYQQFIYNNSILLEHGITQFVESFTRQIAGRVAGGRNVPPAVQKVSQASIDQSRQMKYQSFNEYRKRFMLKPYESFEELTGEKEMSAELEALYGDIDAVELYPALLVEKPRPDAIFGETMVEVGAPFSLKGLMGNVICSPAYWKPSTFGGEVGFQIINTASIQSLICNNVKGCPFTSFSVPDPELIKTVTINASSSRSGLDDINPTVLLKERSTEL
Procedure, shortened: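 A549 cells were induced with IL-1β (1 ng/ml, 72 h, 2% FCS). Cells at 5×10^6 per ml PBS with 1 mM CaCl2 were preincubated 15 min at 37 °C, then given 30 µM AA for 15 min at 37 °C, and the reaction was stopped on ice. Released 6-keto PGF1α was measured by monoclonal-antibody ELISA with β-galactosidase tracer read at 550 nm.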

[8] = system: A549; assay: Toxicity in human A549 cells assessed as reduction of cell viability by MTT assay; assay type: cell-based
Procedure, shortened: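 A549 cells (4×10^4 per 100 µl) were plated for 16 h, then exposed to compounds at 30 µM (DMSO ≤0.3%) for 5 h. MTT was added for 4 h, formazan was solubilized in 10% SDS/20 mM HCl, and absorbance at 595 nm was read relative to vehicle-treated cells.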

[9] = biological target: T2, Prostaglandin E synthase (Homo sapiens); assay: Inhibition of mPGES1 in IL1-beta induced human A549 cells assessed as PGE2 production at 30 uM preincubated for 10 mins; assay type: cell-based; set-up: scale not given: the % may be the effect or the level left
Procedure, shortened: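 Intact IL-1β-induced A549 cells (4×10^6/ml PBS, 1 mM CaCl2) were preincubated with compound (DMSO ≤0.3%) for 10 min at 37 °C. [3H]PGE2 was separated by RP-18 SPE/HPLC and counted by liquid scintillation.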

[10] = biological target: Prostaglandin G/H synthase 1 (Homo sapiens) (UniProt P23219); assay: Inhibition of COX1 in platelets assessed as inhibition of 12-HHT formation up to 30 uM uM by RP-HPLC; procedure, shortened: as §3

Row | Activity [1] [%] | Activity [2] [%] | IC50 [3] [nM] | Compound | also measured
1 | 26 | 26 | 3400 | CCOC(=O)c1c(Cc2ccc(Cl)cc2)[nH]c2c1cc(O)c1ccccc12 | –
2 | – | – | – | Cc1ccc(-c2cc(C(F)(F)F)nn2-c2ccc(S(N)(=O)=O)cc2)cc1 | inhibition [4]: Active
3 | – | 13 | 1600 | CCOC(=O)c1c(Nc2cccc(Cl)c2)[nH]c2c1cc(O)c1ccccc12 | IC50 ([5]; a549): Dose-dependent effect; IC50 ([5]; read-out: IC50): 7900 nM; inhibition [6]: 31%; inhibition [7]: inactive; inhibition [1]: inactive; Activity [8]: Non-toxic; Activity [9]: 35%
4 | 82 | – | – | CCOC(=O)c1c(Cc2cccc(Br)c2)[nH]c2c1cc(O)c1ccccc12 | –
5 | – | 55 | – | CCOC(=O)c1c(Cc2cccc(Cl)c2)[nH]c2ccc(O)cc12 | –
6 | 89 | 14 | 100 | CCOC(=O)c1c(Cc2ccccc2Cl)[nH]c2c1cc(O)c1ccccc12 | IC50 ([5]; read-out: IC50): 20500 nM; inhibition [10]: inactive; inhibition [7]: inactive; Activity [9]: 35%
7 | – | 65 | – | CCOC(=O)c1c(CCc2cccc(Cl)c2)[nH]c2ccc(O)cc12 | –
8 | – | 5 | 500 | CCOC(=O)c1c(Cc2cccc(F)c2)[nH]c2c1cc(O)c1ccccc12 | inhibition [1]: inactive
9 | – | 57 | – | CCOC(=O)c1c(CCc2cccc(Cl)c2)[nH]c2c1cc(O)c1ccccc12 | –
